Measurements published in PubChem BioAssay.
Active and inactive are the calls of the source.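 How the source made its calls, unless noted: active means Her2 level under about 52% in both replicate screens, with viability over 70% of control (limit read from the data); inconclusive means Her2 under the limit in one screen only, or viability under 70%; inactive means Her2 level above the set limit.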

Experiments:
[1] = reducers of endogenous Her2 protein level, primary screen, SKBR3 breast tumor cells, AlphaScreen, ATP viability (AID 461); settings: 18-24 h, measured here: SKBR3 viability, ATP luminescence, at 10 µM;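 on Her2 level: lower value means less Her2 protein in the cells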;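 on viability: percent of carrier control wells set as 100% viability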
[2] = target: Receptor tyrosine-protein kinase erbB-2 (Homo sapiens) (UniProt P04626); experiment: as above; settings: 18-24 h, at 10 µM, stronger effect = lower value
Receptor tyrosine-protein kinase erbB-2 (Homo sapiens), sequence (P04626 whole entry, looked up): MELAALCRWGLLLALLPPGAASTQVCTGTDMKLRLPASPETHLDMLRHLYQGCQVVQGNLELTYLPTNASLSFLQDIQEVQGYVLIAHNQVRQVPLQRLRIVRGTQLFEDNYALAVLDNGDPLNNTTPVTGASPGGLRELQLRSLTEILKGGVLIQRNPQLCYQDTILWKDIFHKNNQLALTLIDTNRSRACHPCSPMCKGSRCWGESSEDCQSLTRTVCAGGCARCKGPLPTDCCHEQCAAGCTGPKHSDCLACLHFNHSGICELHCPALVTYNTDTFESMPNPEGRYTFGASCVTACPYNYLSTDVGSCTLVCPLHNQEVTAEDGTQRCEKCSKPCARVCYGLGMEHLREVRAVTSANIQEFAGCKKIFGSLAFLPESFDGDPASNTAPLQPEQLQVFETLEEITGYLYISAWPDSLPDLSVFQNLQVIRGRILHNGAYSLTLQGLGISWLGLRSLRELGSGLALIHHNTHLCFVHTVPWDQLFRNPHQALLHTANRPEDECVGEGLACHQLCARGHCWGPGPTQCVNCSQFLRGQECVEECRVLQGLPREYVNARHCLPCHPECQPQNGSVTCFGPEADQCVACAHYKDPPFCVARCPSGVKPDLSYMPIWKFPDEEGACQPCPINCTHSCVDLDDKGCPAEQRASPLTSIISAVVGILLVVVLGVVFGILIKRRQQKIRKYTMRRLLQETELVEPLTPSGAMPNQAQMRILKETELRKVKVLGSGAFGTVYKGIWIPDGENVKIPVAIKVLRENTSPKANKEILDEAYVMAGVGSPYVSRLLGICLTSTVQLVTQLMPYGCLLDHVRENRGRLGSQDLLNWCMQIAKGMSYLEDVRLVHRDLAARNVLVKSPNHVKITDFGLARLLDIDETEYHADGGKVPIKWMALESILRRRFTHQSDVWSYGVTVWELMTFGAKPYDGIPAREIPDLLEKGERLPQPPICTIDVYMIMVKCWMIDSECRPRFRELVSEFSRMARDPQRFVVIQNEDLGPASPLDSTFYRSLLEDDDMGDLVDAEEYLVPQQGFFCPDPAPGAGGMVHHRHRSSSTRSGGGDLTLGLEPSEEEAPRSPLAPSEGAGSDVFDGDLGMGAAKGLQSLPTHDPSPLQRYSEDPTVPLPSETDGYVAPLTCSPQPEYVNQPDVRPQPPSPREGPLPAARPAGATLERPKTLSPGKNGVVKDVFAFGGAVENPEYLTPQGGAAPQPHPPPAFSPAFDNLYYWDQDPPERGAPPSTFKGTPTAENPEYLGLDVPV

[3] = SK-BR-3 cell growth inhibitors, pilot screen, 24 h, human (AID 572;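 active means viability at or below 10% of carrier control in both of two separate runs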;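 further: compound exposure lasted between 18 and 24 h rather than exactly 24 h; 100% = carrier-treated control wells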); settings: SK-BR-3 viability, CellTiter-Glo luminescence, at 10 µM, stronger effect = lower value
[4] = HUVEC growth inhibition – cell-based, human, primary screen (AID 575;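 active means viability at or below 30% in both replicate assays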;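 further: 100% = median of untreated cell wells with 0.1% DMSO on each plate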); settings: HUVEC proliferation, CellTiter-Glo luminescence, 72 h; at 10 µM; stronger effect = lower value
Outline: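 Test system – primary HUVEC, no more than 12 passages · Dosing – one dose, 10 µM final, 0.1% DMSO · Times – 72 h treatment at 37 °C · Measured by – ATP-based CellTiter-Glo luminescent read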

[5] = growth inhibitors of H69AR lung tumor, primary screen, human, duplicate replicates (AID 580;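 active means viability at or under a set limit in both replicates, limit being median viability minus 3 SD, cut at about 48% in these data, passing the limit was not always enough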;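 further: 100% = mean luminescence of untreated wells and 0% = no signal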); settings: H69AR lung tumor cells viability, ATP luminescence, 72 h; at 10 µM; stronger effect = lower value
[6] = reversal of MRP1-mediated doxorubicin resistance, pilot screen, H69AR cells, doxorubicin co-treatment (AID 601;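 active means viability loss from added drug above about 55%, and viability with drug at most 40%, in both replicates, limit read from the data, passing the limit was not always enough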); settings: CellTiter-Glo, 72 h, at 10 µM; for differential viability (reversal): stronger effect = higher value
[7] = 384-well plate pilot, post-Golgi transport modulator project, inhibition of yeast transport mutant growth (AID 636; in the data active means inhibition above about 31%); settings: absorbance 615 nm, about 18 h, stronger effect = higher value
[8] = growth suppression of yeast trafficking mutant, preliminary HTS, modulators of trafficking downstream of Golgi apparatus project, 1536-format plate, OD 615 nm (AID 637; in the data active means inhibition above about 30%); settings: yeast transport mutant growth, absorbance 615 nm, 18 h; stronger effect = higher value
[9] = H69AR cells + 2 uM doxorubicin, measured here: viability with 2 uM doxorubicin, stronger effect = lower value
[10] = H69AR cells, compound alone cytotoxicity

| SMILES | viability [1] | Her2 level [2] | viability [3] | viability [4] | viability [5] | differential viability (reversal) ([6]; H69AR cells + 2 uM doxorubicin) | viability [6, 9] | viability [6, 10] | inhibition [7] | inhibition [8] |
| --- | --- | --- | --- | --- | --- | --- | --- | --- | --- | --- |
| Cc1cc(/C=N/n2cnnc2)c(C)n1-c1ccc(Cl)cc1Cl | 99.5% | 64.5% (inactive) | 99.5% (inactive) | 92.3% (inactive) | 90.6% (inactive) | 10.1% (inactive) | 80.5% | 90.6% | -5.54% (inactive) | -6.17% (inactive) |
| Cc1nnc(SCC(=O)NCCN2C(=O)CSC2=O)s1 | 96.5% | 102% (inactive) | 96.5% (inactive) | 114% (inactive) | 98.3% (inactive) | -1.88% (inactive) | 100% | 98.3% | -3.24% (inactive) | 0.63% (inactive) |
| Cc1cccc(N2CCN(Cc3c(C)n(C)n(-c4ccccc4)c3=O)CC2)c1C | 83.5% | 88.5% (inactive) | 83.5% (inactive) | 78.1% (inactive) | 83.9% (inactive) | 0.085% (inactive) | 83.8% | 83.9% | -2.47% (inactive) | -1.31% (inactive) |
| COc1ccccc1-n1c(-c2cccnc2)n[nH]c1=S | 88% | 109% (inactive) | 88% (inactive) | 110% (inactive) | 109% (inactive) | 6.74% (inactive) | 102% | 109% | -0.4% (inactive) | -2.95% (inactive) |
| COCCn1c(CN2CCN(c3cccc(Cl)c3)CC2)nc2c1c(=O)n(C)c(=O)n2C | 85% | 85% (inactive) | 85% (inactive) | 64.7% (inactive) | 72.9% (inactive) | 17.6% (inactive) | 55.4% | 72.9% | -5.87% (inactive) | 1.83% (inactive) |
| COc1ccc(C(=O)c2ccccc2)c(O)c1 | 86.5% | 110% (inactive) | 86.5% (inactive) | 97.7% (inactive) | 106% (inactive) | 13.6% (inactive) | 92% | 106% | -3.33% (inactive) | 22.7% (inactive) |
| COc1ccc2c(c1)CCc1c(C(=O)NCc3cccnc3)noc1-2 | 97.5% | 95.5% (inactive) | 97.5% (inactive) | 102% (inactive) | 103% (inactive) | 17.7% (inactive) | 85.3% | 103% | -1.71% (inactive) | 0.55% (inactive) |
| O=C(OCCN1C(=O)c2ccccc2C1=O)c1ccc(S(=O)(=O)N2CCCCCC2)cc1 | 114% | 76.5% (inactive) | 114% (inactive) | 78.5% (inactive) | 105% (inactive) | 17.6% (inactive) | 87.6% | 105% | -6.22% (inactive) | 1.11% (inactive) |
| Cc1ccccc1CS(=O)(=O)Cc1ccc(C(=O)NCCCN2CCOCC2)o1 | 77% | 97% (inactive) | 77% (inactive) | 104% (inactive) | 98.2% (inactive) | 3.12% (inactive) | 95.1% | 98.2% | -0.39% (inactive) | -6.13% (inactive) |
| Cc1ccsc1C1C2=C(CCCC2=O)Nc2ncnn21 (stereo not given) | 86% | 100% (inactive) | 86% (inactive) | 98% (inactive) | 92.6% (inactive) | -7.12% (inactive) | 99.7% | 92.6% | -1.32% (inactive) | -1.31% (inactive) |
| N#Cc1nc(COc2ccccc2)oc1NCCCn1ccnc1 | 104% | 103% (inactive) | 104% (inactive) | 96.5% (inactive) | 112% (inactive) | 5.22% (inactive) | 107% | 112% | -0.39% (inactive) | 5.56% (inactive) |
| CCN(c1ccc(OC)cc1)S(=O)(=O)c1ccc2c(c1)CCN2C(=O)CCC(=O)O | 115% | 97.5% (inactive) | 115% (inactive) | 88.9% (inactive) | 92.4% (inactive) | 2.4% (inactive) | 90% | 92.4% | -3.55% (inactive) | -2.06% (inactive) |
| Cc1ccc(CCNC(=O)CC2Oc3ccc(C)cc3NC2=O)cc1 (stereo not given) | 90% | 93.5% (inactive) | 90% (inactive) | 74.5% (inactive) | 96% (inactive) | 3.38% (inactive) | 92.6% | 96% | 5.47% (inactive) | -2.46% (inactive) |
| COc1ccc(N2CCN(CCCNC(=O)CC3Oc4ccc(C)cc4NC3=O)CC2)cc1 (stereo not given) | 87.5% | 99% (inactive) | 87.5% (inactive) | 88.9% (inactive) | 89.6% (inactive) | 0.915% (inactive) | 88.7% | 89.6% | -2.27% (inactive) | -2.62% (inactive) |
| CCOC(=O)CC1=C(C(=O)OCC)C(c2ccc(C)o2)C(C#N)=C(N)O1 (stereo not given) | 95% | 104% (inactive) | 95% (inactive) | 107% (inactive) | 85.6% (inactive) | 8.26% (inactive) | 77.3% | 85.6% | 0.65% (inactive) | -9.05% (inactive) |
| COc1ccc(-c2nnc(SCCC(=O)O)n2-c2ccccc2)cc1 | 113% | 96.5% (inactive) | 113% (inactive) | 96.1% (inactive) | 95.2% (inactive) | -2.17% (inactive) | 97.3% | 95.2% | -0.53% (inactive) | -0.49% (inactive) |

| SMILES | viability [1] | Her2 level [2] | viability [3] | viability [4] | viability [5] | differential viability (reversal) ([6]; H69AR cells + 2 uM doxorubicin) | viability [6, 9] | viability [6, 10] | inhibition [7] | inhibition [8] |
| --- | --- | --- | --- | --- | --- | --- | --- | --- | --- | --- |
| CCCCn1nnc(NC(=O)Cc2ccc(Cl)cc2)n1 | 112% | 134% (inactive) | 112% (inactive) | 106% (inactive) | 90% (inactive) | 17.9% (inactive) | 72.1% | 90% | -3.9% (inactive) | -3.5% (inactive) |
| CCCOc1ccc(OCCSc2ncccn2)cc1 | 97% | 91% (inactive) | 97% (inactive) | 99.6% (inactive) | 102% (inactive) | 18.8% (inactive) | 83.1% | 102% | -6.67% (inactive) | -0.79% (inactive) |
| O=C1CCn2nc(-c3ccc(Cl)cc3)cc2N1 | 106% | 96% (inactive) | 106% (inactive) | 31.3% (inactive) | 97.8% (inactive) | 5.93% (inactive) | 91.8% | 97.8% | -2.18% (inactive) | 1.83% (inactive) |
| COc1ccc(S(=O)(=O)N2CCCC2C(=O)Nc2ccc(C)cc2)cc1 (stereo not given) | 88% | 105% (inactive) | 88% (inactive) | 92.2% (inactive) | 89.2% (inactive) | -8.78% (inactive) | 98% | 89.2% | -4.86% (inactive) | -4.1% (inactive) |
| CC(=O)N1CCC(N(C(=O)Nc2ccc(C)c(C)c2)C2CCCC2)CC1 | 92% | 102% (inactive) | 92% (inactive) | 90.4% (inactive) | 85.6% (inactive) | -3.42% (inactive) | 89.1% | 85.6% | -1.54% (inactive) | -5.33% (inactive) |
| N#Cc1c(N)n(CCNC(=O)c2cccs2)c2nc3ccccc3nc12 | 82.5% | 84.5% (inactive) | 82.5% (inactive) | 97.9% (inactive) | 90.9% (inactive) | -7.67% (inactive) | 98.5% | 90.9% | -5.6% (inactive) | -0.16% (inactive) |
| COc1ccc2c(c1)C(=NO)c1cc(OC)ccc1-2 | 120% | 61.5% (inactive) | 120% (inactive) | 58.5% (inactive) | 83.8% (inactive) | -6.16% (inactive) | 90% | 83.8% | -8.24% (inactive) | 2% (inactive) |
| CC(NC(=O)Nc1nccs1)(C(F)(F)F)C(F)(F)F | 102% | 83.5% (inactive) | 102% (inactive) | 103% (inactive) | 99.7% (inactive) | 3.42% (inactive) | 96.2% | 99.7% | -7.26% (inactive) | -6.51% (inactive) |
| CCOc1ncccc1C(=O)OCC(=O)Nc1ncc(C(F)(F)F)cc1Cl | 99.5% | 95% (inactive) | 99.5% (inactive) | 97.2% (inactive) | 93.8% (inactive) | -0.51% (inactive) | 94.3% | 93.8% | -1.58% (inactive) | 7.9% (inactive) |
| COc1ccc(OC)c(NC(=O)CS(=O)(=O)Cc2nc(-c3ccccc3C)oc2C)c1 | 97.5% | 97.5% (inactive) | 97.5% (inactive) | 66.1% (inactive) | 94.4% (inactive) | -2.23% (inactive) | 96.6% | 94.4% | -2.8% (inactive) | 6.83% (inactive) |
| CC1=CC2=C(OC1N(C)C)c1cccc3cccc(c13)C2=O (stereo not given) | 106% | 65% (inactive) | 106% (inactive) | 83% (inactive) | 78.5% (inactive) | -0.375% (inactive) | 78.9% | 78.5% | 2.21% (inactive) | 6.17% (inactive) |
| Cn1c2c(c(=O)n(C)c1=O)C(CC(=O)Nc1ccccc1)C(=O)N2 (stereo not given) | 106% | 78.5% (inactive) | 106% (inactive) | 106% (inactive) | 108% (inactive) | 21.8% (inactive) | 86.4% | 108% | -2.97% (inactive) | 8.57% (inactive) |
| O=C(Cc1ccccc1)N1CCCC(c2nc(-c3cccs3)no2)C1 (stereo not given) | 91.5% | 111% (inactive) | 91.5% (inactive) | 95.5% (inactive) | 102% (inactive) | 16.8% (inactive) | 85.7% | 102% | -5.27% (inactive) | -3.61% (inactive) |
| Cc1cc(OC(=O)N2CCOCC2)cc(C)c1Cl | 93.5% | 94.5% (inactive) | 93.5% (inactive) | 88.7% (inactive) | 105% (inactive) | 19.9% (inactive) | 84.9% | 105% | -3.55% (inactive) | -6.35% (inactive) |
| O=C(O)CCCc1nc(-c2ccccc2)no1 | 91.5% | 87.5% (inactive) | 91.5% (inactive) | 96% (inactive) | 97% (inactive) | -0.87% (inactive) | 97.8% | 97% | -4.53% (inactive) | 0.95% (inactive) |
